# Screening results (PubChem)
# In the library only some 3.8% were active in any assay of this set; here they are far more common.
# Measles CPE = protection of cells from measles virus; Measles virus-infected cells, CPE protection, absorbance; protection (pct of control), % at 4 µM; 140,000 tested, 1.5% active; AID 841; in the data active means protection mostly above about 24%, no sharp cut-off; inactive means mostly below about 26%
# Yeast lifespan up = extends the lifespan of yeast. S. cerevisiae growth with nicotinamide, OD615; deaD strain in restrictive glucose medium. inhibition of the nicotinamide effect, % at 10 µM. 130,000 tested, 0.68% active;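 active means inhibition above a set limit, placed 3 SD over the median of all compounds, cut at about 26% in these data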;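 further: 0% = nicotinamide-treated wells and 100% = cells grown without nicotinamide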
#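 Assay system: engineered S. cerevisiae DeaD replicative-lifespan strain, galactose-grown log-phase cells; Buffer or medium: CSMM-D glucose medium, restrictive; Probe or stimulus: nicotinamide 1.5 mM; Compound: single dose 10 µM compound, 0.25% DMSO; Schedule: 4 h preincubation then 48 h treatment at 30 °C; Technique: OD615 measurement.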
# Yeast growth inh = chemicals that inhibit yeast BB579 growth in restrictive medium (lifespan-shortening candidates); S. cerevisiae BB579 growth, OD615, 48 h; inhibition, % at 10 µM; 140,000 tested, 0.51% active; AID 804;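 active means inhibition above a set limit, 3 SD over the mean compound inhibition, cut at about 44% in these data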
#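 Assay system – yeast BB579 (DeaD) · Dosing – single compound dose of 10 µM, 0.25% DMSO final · Detection – OD615 turbidity measurement · Buffer or medium – CSMM-D restrictive synthetic medium containing dextrose (glucose) · Benchmarks – positive control amphotericin B 10 µg/mL · Incubation – 48 h exposure, 30 °C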
# RAM inhibit = yeast RAM network inhibition; S. cerevisiae dse1pr::URA3 reporter, 5-FOA growth OD615, 2 d; analog-sensitive cbk1-as2 kinase mutant strain; inhibition, % at 50 µM; 190,000 tested, 1.8% active; AID 868;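 active means inhibition above a set limit, 3 SD over mean compound inhibition, cut at about 8.4% in these data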;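 further: 0% = DMSO-only wells with no growth and 100% = 10 µM 1-NA-PP1 full growth; inhibition rescues growth on 5-FOA so higher OD means more RAM inhibition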
# Active calls of the source: *; . = no result shown.
SMILES,Measles CPE,Yeast lifespan up,Yeast growth inh,RAM inhibit
COC(=O)c1ccc(NS(=O)(=O)c2ccccc2)o1,.,.,.,1
CCCn1c(SCC(=O)N2CCN(c3ccccc3)CC2)nc2ccccc2c1=O,3,-13,-22,0
O=C(CSc1ccccc1)NCc1cccnc1,40*,-15,-16,1
O=C(NC1CCNCC1)C1CC1,.,.,.,0
O=C(NCCNC(=O)c1cc(OCC(F)(F)F)ccc1OCC(F)(F)F)Nc1ccccc1,30,-7,-45,8.7*
O=C(c1ccco1)N(CC1CCCO1)c1nc(-c2ccccc2)cs1 (stereo not drawn),10,-9,-44,7
Cc1ccc(C)c(N(CC(N)=O)S(C)(=O)=O)c1,50*,-14,-32,1
CCC(=O)Nc1cccc(C(=O)/C=C/c2cc(Br)ccc2OC)c1,5,-9,-29,9.6*
O=C(Cc1cccc2ccccc12)Nc1ccc(OC(F)F)c(Cl)c1,10,4,-43,7
COCCCNC(=O)/C(C#N)=C/c1ccc(OCC(=O)O)c(OC)c1,10,1,-27,1
COc1ccc2cc(C#N)c(N3CCN(C(=O)c4ccccc4C)CC3)nc2c1,.,.,.,8.8*
Cc1ccc(OC(=S)Nc2ccc(O)cc2)cc1,8,.,84*,1
O=C(c1cccs1)n1nc(-c2ccccc2)nc1NCc1ccc(F)cc1,7,7,5,8.6*
CCOc1ccc(OCc2ccc(C(=O)N/N=C(\C)c3ccccn3)cc2)cc1,.,.,.,-1
O=C(NCC1CCCO1)c1cc(S(=O)(=O)Nc2ccc(Br)cc2)ccc1Cl (stereo not drawn),.,.,.,0
CCn1c(=O)c2ccccc2n2c(SCC(=O)N3CCCc4ccccc43)nnc12,7,39*,-40,-1
Cc1cc2nc(-c3ccc(SCC(=O)NC(C)C)nc3)[nH]c2cc1C,.,.,.,0
Cc1ccc(NC(NC(=O)Cc2ccccc2)C(Cl)(Cl)Cl)cc1 (stereo not drawn),2,11,-16,1
CCOC(=O)Nc1ccc(C(=O)Oc2ccccc2)c(O)c1,40*,-27,-55,5
CC1(C2CC(C(F)(F)F)n3nc(C(=O)O)cc3N2)CC1 (stereo not drawn),.,.,.,1
CC(C)(C)OC(=O)N1CCN(C(=O)[C@H](Cc2ccc(O)cc2)n2cc(CCO)nn2)CC1,.,.,.,1
CCOCCn1c(COc2ccc(C)cc2)nc2ccccc21,29*,-1,0,-1
CCn1c(=O)c2c(O)cc(=O)oc2c2ccccc21,3,42*,-2,4
O=C(O)c1cc2nc(-c3ccccc3)cc(C(F)(F)F)n2n1,6,57*,29,0
CC(=O)Nc1ccc(S(=O)(=O)NNC(=O)COc2cc(C)ccc2C(C)C)cc1,54*,-15,-22,1
SMILES,Measles CPE,Yeast lifespan up,Yeast growth inh,RAM inhibit
Nc1ccc2nc[nH]c2c1,.,.,.,2
CCCNC(=O)OC[C@H]1O[C@H](CCO/N=C(\C)CCN2CCc3nc(-c4ccccc4)c(-c4ccccc4)cc3C2)C=C[C@@H]1Oc1ccc(OC)cc1,21,32*,-57,0
COc1ccc2c(CCNC(=O)c3ccc([N+](=O)[O-])cc3)c[nH]c2c1,.,.,.,2
CC(C)C(NC(=S)Nc1ccccc1)C(=O)O (stereo not drawn),2,-5,-15,1
CCOc1ccccc1NC(=O)C(NCC1(N2CCCCC2)CCCCC1)c1ccccc1 (stereo not drawn),.,.,.,2
O=C1CC(c2ccc(Cl)cc2)CC(=O)C1CS(=O)(=O)c1ccccc1 (stereo not drawn),.,.,.,1
O=C(CNc1cccc2ccccc12)N/N=C/c1ccc(C(=O)O)cc1,15,-4,-19,11*
Cc1ccc(NC(=O)c2cc(S(=O)(=O)N3CCOCC3)c(Br)s2)cc1,13,-5,-30,5
O=C(O)C1Cc2ccccc2CN1C(=O)CCl (stereo not drawn),.,.,.,1
CCN(CC)Cc1c(O)c(Cl)cc2c(C)cc(=O)oc12,.,.,.,0
COc1ccccc1N1C(=O)CCC1(C#N)c1ccccc1 (stereo not drawn),20,-8,-23,-1
Cc1noc(C)c1COc1ccc(C(=O)OCC(=O)N2CC3(C)CC2CC(C)(C)C3)cc1 (stereo not drawn),51*,-6,-28,1
CC(=O)N1CCN(c2ccc(OC[C@H]3CO[C@](Cn4ccnc4)(c4ccc(Cl)cc4Cl)O3)cc2)CC1,19,-7,93*,1
O=C(CSc1cccc[n+]1[O-])Nc1cc2c(cc1Cl)C(=O)c1ccccc1C2=O,24*,-8,41,0
Cc1ccc(-c2nnnn2C2C/C(=N\NC(N)=S)C3OCC2O3)cc1 (stereo not drawn),.,.,.,1
CN(C)c1cc[n+](CC(=O)Nc2cc(C(F)(F)F)ccc2Cl)cc1,64*,-1,-22,0
Cc1ccc(S(=O)(=O)NCCCCCC(=O)Nc2c(C)n(C)n(-c3ccccc3)c2=O)cc1,.,.,.,-1
CCOC(=O)c1c(C)[nH]c(C)c1C(=O)COC(=O)c1ccc(S(=O)(=O)N(CC)CC)cc1,51*,-13,-38,8.7*
Clc1ccc2[nH]c3c(c2c1)CCc1cn[nH]c1-3,4,-29,100*,1
O=C(/C=C/Sc1ccccc1)c1ccccc1,1,25,-72,0
CC(C(=O)Nc1cccc(S(=O)(=O)N2CCOCC2)c1)N1CCN(c2ccc(F)cc2)CC1 (stereo not drawn),.,.,.,0
CCSc1nnc(CNc2ccc(F)cc2)n1CC1CCCO1 (stereo not drawn),46*,-11,-20,0
Cc1ccc(-c2nc(-c3ccc(Cl)cc3)sc2CC(=O)O)c(C)c1,.,.,.,9.6*
C=CCNC(=O)CSCc1ccc(Br)cc1,.,.,.,2
Cc1cc(OC(=O)c2ccc(S(=O)(=O)N(C)C)cc2)c([N+](=O)[O-])c(=O)[nH]1,.,.,.,1
SMILES,Measles CPE,Yeast lifespan up,Yeast growth inh,RAM inhibit
CC(C)=CC(=O)Nc1nnc(C)s1,38*,.,-3,2
CCOCc1c(C(=O)NC2=Nc3ccccc3NC(CC)=C2C(=O)OCC)oc2ccccc12,.,.,.,10*
CC(C)(C)C(=O)Nc1nc2c(c(=O)[nH]1)CCCC2,.,.,.,2
Cc1cccc(N=Cc2c(O)cc(C)oc2=O)c1,.,.,.,0
N=c1n(CCN2CCOCC2)c2ccccc2n1CC(=O)c1ccc(Cl)c(Cl)c1,3,-28,95*,0
Cc1ccc(CNC(=O)C(C)OC(=O)c2ccco2)cc1 (stereo not drawn),0,39*,-10,0
COc1cc(OC)c(-c2c3cc(O)c(=O)cc-3oc3cc(O)c(O)cc23)cc1OC,.,9,4,10*
CCn1c(/C=C/c2c(C)[nH]c3ccccc23)nc2ccccc2c1=O,12,0,-15,7
